Here are results for 41 molecules from ChEMBL document CHEMBL1143881, “Sulfonamidolactam inhibitors of coagulation factor Xa” (Bioorg Med Chem Lett, 2008).

pKi: −log10 of the molar value.

In one assay the target is Coagulation factor X (Homo sapiens, UniProt P00742). The assay is described as follows: Inhibition of human factor 10a. The essentials:
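Inhibition constant (Ki) measured against purified human factor Xa; each value is the average of two independent experiments (n = 2).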

For a further assay, the system named is Plasma. In words: Anticoagulant efficacy in human citreated plasma assessed as concentration required to double prothrombin time. Type of assay: functional.
A short description of assay [1]: Selectivity for human factor 10a over thrombin.
A short description of assay [2]: Selectivity for human factor 10a over trypsin.

Coagulation factor X, sequence (P00742 41-179 limits assumed): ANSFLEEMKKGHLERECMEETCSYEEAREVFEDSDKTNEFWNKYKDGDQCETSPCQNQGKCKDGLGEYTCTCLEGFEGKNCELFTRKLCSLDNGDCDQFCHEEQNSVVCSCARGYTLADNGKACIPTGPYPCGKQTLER
Coagulation factor X, sequence (P00742 235-488 limits assumed): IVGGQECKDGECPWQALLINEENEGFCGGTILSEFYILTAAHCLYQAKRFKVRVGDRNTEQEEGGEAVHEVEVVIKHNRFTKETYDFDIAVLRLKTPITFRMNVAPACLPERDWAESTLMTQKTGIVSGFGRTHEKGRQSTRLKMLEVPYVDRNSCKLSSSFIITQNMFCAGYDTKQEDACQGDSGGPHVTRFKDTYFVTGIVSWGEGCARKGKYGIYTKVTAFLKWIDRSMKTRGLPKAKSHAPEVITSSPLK

`CS(=O)(=O)c1ccccc1-c1ccc(N2CCCC(N(CC(=O)O)S(=O)(=O)c3ccc4cc(Cl)ccc4c3)C2=O)c(F)c1` (stereo unspecified): the negative-log Ki (pKi) at Coagulation factor X was 9.00. Further, the PT in the assay with Plasma turned out to be 250 µM. The Selectivity ratio in assay [1] and in assay [2] was over 1000 throughout.

With `CS(=O)(=O)c1ccccc1-c1ccc(N2CCCC(NS(=O)(=O)c3cccc(Cl)c3)C2=O)c(F)c1` (stereo unspecified), the pKi on Coagulation factor X was 6.42. Moreover, the Selectivity ratio in assay [1] and in assay [2] was over 1000 each time.

As for `CS(=O)(=O)c1ccccc1-c1ccc(N2CCCC(NS(=O)(=O)c3cnc4ccccc4c3)C2=O)c(F)c1` (stereo unspecified), at Coagulation factor X, the pKi was 7.55. Further, the Selectivity ratio in assay [1] and in assay [2] was over 1000 in each case.

For `NC(=O)CN(C1CCCN(c2ccc(-n3ccccc3=O)cc2)C1=O)S(=O)(=O)c1cc2ccc(Cl)nc2s1` (stereo unspecified), at Coagulation factor X, the pKi was 10.00. The PT with Plasma stood at 4.8 µM. Besides, the Selectivity ratio in assay [1] and in assay [2] was over 1000 throughout.

In turn, `CS(=O)(=O)c1ccccc1-c1ccc(N2CCCC(NS(=O)(=O)c3ccc4onc(N)c4c3)C2=O)c(F)c1` (stereo unspecified) gave a negative logarithm of the Ki (pKi) on Coagulation factor X of 7.72. Moreover, the Selectivity ratio in assay [1] and in assay [2] was over 1000 throughout.

Turning to `CS(=O)(=O)c1ccccc1-c1ccc(N2CCCC(NS(=O)(=O)c3cccnc3)C2=O)c(F)c1` (stereo unspecified), the pKi on Coagulation factor X is 5.59. Moreover, the Selectivity ratio in assay [1] and in assay [2] was over 1000 each time.

With `CS(=O)(=O)c1ccccc1-c1ccc(N2CCCC(NS(=O)(=O)c3ccc(Cl)c(Cl)c3)C2=O)c(F)c1` (stereo unspecified), the negative-log Ki (pKi) at Coagulation factor X is 7.21. Further, the Selectivity ratio in assay [1] and in assay [2] was over 1000 throughout.

For `CS(=O)(=O)c1ccccc1-c1ccc(N2CCCC(NS(=O)(=O)c3ccc(C#N)cc3)C2=O)c(F)c1` (stereo unspecified), the pKi on Coagulation factor X is 6.38. For the same molecule, the Selectivity ratio in assay [1] and in assay [2] was over 1000 in each case.

On to `CS(=O)(=O)c1ccccc1-c1ccc(N2CCCC(NS(=O)(=O)c3ccc4cn[nH]c4c3)C2=O)c(F)c1` (stereo unspecified), for which the pKi at Coagulation factor X was 7.72. The Selectivity ratio in assay [1] and in assay [2] was over 1000 in each case.

For `CCc1ccc(S(=O)(=O)NC2CCCN(c3ccc(-c4ccccc4S(C)(=O)=O)cc3F)C2=O)cc1` (stereo unspecified), on Coagulation factor X, the negative-log Ki (pKi) was 7.11. In addition, the Selectivity ratio in assay [1] and in assay [2] was over 1000 throughout.

With `CS(=O)(=O)c1ccccc1-c1ccc(N2CCCC(NS(=O)(=O)c3cc(Cl)ccc3Cl)C2=O)c(F)c1` (stereo unspecified), on Coagulation factor X, the pKi was 6.19. Besides, the Selectivity ratio in assay [1] and in assay [2] was over 1000 each time.

With `CN(C)CCN(C)C(=O)CN(C1CCCN(c2ccc(N3CCCCC3=O)cc2F)C1=O)S(=O)(=O)c1ccc2cc(Cl)ccc2c1` (stereo unspecified), the pKi on Coagulation factor X is 8.77. In the assay on Plasma, the PT was found to be 12 µM. Besides, the Selectivity ratio in assay [1] and in assay [2] was over 1000 throughout.

`Cc1c(S(=O)(=O)NC2CCCN(c3ccc(-c4ccccc4S(C)(=O)=O)cc3F)C2=O)sc2ccc(Cl)cc12` (stereo unspecified) had a negative-log Ki (pKi) on Coagulation factor X of 6.80. The Selectivity ratio in assay [1] and in assay [2] was over 1000 in each case.

Molecule `CS(=O)(=O)c1ccccc1-c1ccc(N2CCCC(NS(=O)(=O)c3cccc4cc(Cl)ccc34)C2=O)c(F)c1` (stereo unspecified) gave a pKi on Coagulation factor X of 8.66. Also, in the assay with Plasma, the PT is 102 µM. For the same molecule, the Selectivity ratio in assay [1] and in assay [2] was over 1000 throughout.

Consider `O=C1CCCCN1c1ccc(N2CCCC(NS(=O)(=O)c3ccc4cc(Cl)ccc4c3)C2=O)c(F)c1` (stereo unspecified), for which, on Coagulation factor X, the negative logarithm of the Ki (pKi) is 8.00. Besides, the Selectivity ratio in assay [1] and in assay [2] was over 1000 throughout.

In turn, `O=C1C(NS(=O)(=O)c2ccc3cc(Cl)ccc3c2)CCCN1c1ccc(N2CCCCC2)cc1F` (stereo unspecified) had a pKi on Coagulation factor X of 7.80. In addition, the Selectivity ratio in assay [1] and in assay [2] was over 1000 each time.

As to `CS(=O)(=O)c1ccccc1-c1ccc(N2CCCC(NS(=O)(=O)c3ccc(-c4ccon4)s3)C2=O)c(F)c1` (stereo unspecified), the pKi on Coagulation factor X was 7.59. The Selectivity ratio in assay [1] and in assay [2] was over 1000 each time.

`O=C1C(NS(=O)(=O)c2ccc3cc(Cl)ccc3c2)CCCN1c1ccc(-n2ccccc2=O)cc1F` (stereo unspecified): the pKi on Coagulation factor X was 9.96. For the same molecule, the PT in the assay on Plasma worked out at 35 µM. For the same molecule, the Selectivity ratio in assay [1] and in assay [2] was over 1000 throughout.

Consider `COC(=O)CN(C1CCCN(c2ccc(-n3ccnc3C[N+](C)(C)CC(=O)OC)cc2F)C1=O)S(=O)(=O)c1ccc2cc(Cl)ccc2c1` (stereo unspecified), for which, at Coagulation factor X, the pKi was 9.68. Also, the PT in the assay with Plasma was 12 µM. The Selectivity ratio in assay [1] and in assay [2] was over 1000 throughout.

Molecule `O=C(O)CN(C1CCCN(c2ccc(-n3ccccc3=O)cc2)C1=O)S(=O)(=O)c1cc2ccc(Cl)nc2s1` (stereo unspecified) showed a negative-log Ki (pKi) at Coagulation factor X of 9.89. Besides, the PT in the assay with Plasma amounted to 16 µM. The Selectivity ratio in assay [1] and in assay [2] was over 1000 in each case.

Take `CN(C)CCN(C)C(=O)CN(C1CCCN(c2ccc(-n3ccccc3=O)cc2F)C1=O)S(=O)(=O)c1cc2ccc(Cl)nc2s1` (stereo unspecified): the pKi on Coagulation factor X is 10.89. Moreover, the PT with Plasma came out at 2.1 µM. Moreover, the Selectivity ratio in assay [1] and in assay [2] was over 1000 throughout.

Molecule `CS(=O)(=O)c1ccccc1-c1ccc(N2CCCC(NS(=O)(=O)c3ccc(N)nc3)C2=O)c(F)c1` (stereo unspecified) gave a pKi at Coagulation factor X of 6.59. Moreover, the Selectivity ratio in assay [1] and in assay [2] was over 1000 in each case.

Regarding `COc1ccc(NC2CCCN(c3ccc(-c4ccccc4S(C)(=O)=O)cc3F)C2=O)cc1` (stereo unspecified), the pKi at Coagulation factor X was 6.35. Also, the Selectivity ratio in assay [1] and in assay [2] was over 1000 in each case.

As for `CS(=O)(=O)c1ccccc1-c1ccc(N2CCCC(NS(=O)(=O)c3ccc(F)cc3)C2=O)c(F)c1` (stereo unspecified), the pKi on Coagulation factor X is 7.35. Further, the Selectivity ratio in assay [1] and in assay [2] was over 1000 in each case.

At Coagulation factor X, `COc1ccc(C(=O)NC2CCCN(c3ccc(-c4ccccc4S(C)(=O)=O)cc3F)C2=O)cc1` (stereo unspecified) gave a negative logarithm of the Ki (pKi) of 6.25. Also, the Selectivity ratio in assay [1] and in assay [2] was over 1000 each time.

On to `CS(=O)(=O)c1ccccc1-c1ccc(N2CCCC(NS(=O)(=O)c3ccc4ncccc4c3)C2=O)c(F)c1` (stereo unspecified), for which, on Coagulation factor X, the pKi was 7.14. In addition, the Selectivity ratio in assay [1] and in assay [2] was over 1000 each time.

For the molecule `COC(=O)C[N+](C)(C)Cc1nccn1-c1ccc(N2CCCC(NS(=O)(=O)c3ccc4cc(Cl)ccc4c3)C2=O)c(F)c1` (stereo unspecified), the pKi on Coagulation factor X is 9.46. In the assay on Plasma, the PT amounted to 13 µM. The Selectivity ratio in assay [1] and in assay [2] was over 1000 each time.

The molecule `CN(C)Cc1nccn1-c1ccc(N2CCCC(NS(=O)(=O)c3ccc4cc(Cl)ccc4c3)C2=O)c(F)c1` (stereo unspecified) showed a pKi at Coagulation factor X of 8.62. In addition, the PT in the assay with Plasma came to 13 µM. In addition, the Selectivity ratio in assay [1] and in assay [2] was over 1000 each time.

For `CS(=O)(=O)c1ccccc1-c1ccc(N2CCCC(NS(=O)(=O)c3ccc(Cl)cc3)C2=O)c(F)c1` (stereo unspecified), the negative logarithm of the Ki (pKi) on Coagulation factor X was 7.64. Further, the Selectivity ratio in assay [1] and in assay [2] was over 1000 each time.

Take `CS(=O)(=O)c1ccccc1-c1ccc(N2CCCC(N(CCCO)S(=O)(=O)c3ccc4cc(Cl)ccc4c3)C2=O)c(F)c1` (stereo unspecified): the pKi at Coagulation factor X is 8.64. In addition, in the assay with Plasma, the PT was 208 µM. In addition, the Selectivity ratio in assay [1] and in assay [2] was over 1000 each time.

For `CS(=O)(=O)c1ccccc1-c1ccc(N2CCCC(NS(=O)(=O)c3cccc4ccc(Cl)cc34)C2=O)c(F)c1` (stereo unspecified), the negative-log Ki (pKi) at Coagulation factor X was 7.74. Also, the Selectivity ratio in assay [1] and in assay [2] was over 1000 throughout.

For the molecule `CS(=O)(=O)c1ccccc1-c1ccc(N2CCCC(NS(=O)(=O)c3ccc(Cl)s3)C2=O)c(F)c1` (stereo unspecified), at Coagulation factor X, the negative logarithm of the Ki (pKi) was 8.28. Further, the Selectivity ratio in assay [1] and in assay [2] was over 1000 throughout.

With `COc1cccc(S(=O)(=O)NC2CCCN(c3ccc(-c4ccccc4S(C)(=O)=O)cc3F)C2=O)c1` (stereo unspecified), the pKi on Coagulation factor X is 7.00. The Selectivity ratio in assay [1] and in assay [2] was over 1000 throughout.

`COc1ccc(S(=O)(=O)NC2CCCN(c3ccc(-c4ccccc4S(C)(=O)=O)cc3F)C2=O)cc1` (stereo unspecified) gave a pKi on Coagulation factor X of 7.28. The Selectivity ratio in assay [1] and in assay [2] was over 1000 each time.

In the case of `O=C1C(NS(=O)(=O)c2ccc3cc(Cl)ccc3c2)CCCN1c1ccc(-c2ccncc2)cc1F` (stereo unspecified), the pKi at Coagulation factor X is 7.55. Moreover, the Selectivity ratio in assay [1] and in assay [2] was over 1000 throughout.

`CS(=O)(=O)c1ccccc1-c1ccc(N2CCCC(NS(=O)(=O)c3ccc(F)c(F)c3)C2=O)c(F)c1` (stereo unspecified) showed a negative-log Ki (pKi) at Coagulation factor X of 6.57. The Selectivity ratio in assay [1] and in assay [2] was over 1000 each time.

At Coagulation factor X, `CS(=O)(=O)c1ccccc1-c1ccc(N2CCCC(NS(=O)(=O)Cc3ccccc3)C2=O)c(F)c1` (stereo unspecified) showed a pKi of 5.49. The Selectivity ratio in assay [1] and in assay [2] was over 1000 in each case.

On Coagulation factor X, `CS(=O)(=O)c1ccccc1-c1ccc(N2CCCC(NS(=O)(=O)c3ccccc3)C2=O)c(F)c1` (stereo unspecified) had a negative-log Ki (pKi) of 6.43. For the same molecule, the Selectivity ratio in assay [1] and in assay [2] was over 1000 in each case.

`COC(=O)CN(C1CCCN(c2ccc(-c3ccccc3S(C)(=O)=O)cc2F)C1=O)S(=O)(=O)c1ccc2cc(Cl)ccc2c1` (stereo unspecified) gave a pKi on Coagulation factor X of 9.06. Also, the PT with Plasma is 89 µM. The Selectivity ratio in assay [1] and in assay [2] was over 1000 each time.

As for `CS(=O)(=O)c1ccccc1-c1ccc(N2CCCC(NS(=O)(=O)c3cc(Cl)cc(Cl)c3)C2=O)c(F)c1` (stereo unspecified), the negative logarithm of the Ki (pKi) on Coagulation factor X was 6.14. The Selectivity ratio in assay [1] and in assay [2] was over 1000 each time.

Regarding `CN(C)CCN(C)C(=O)CN(C1CCCN(c2ccc(-n3ccccc3=O)cc2F)C1=O)S(=O)(=O)c1ccc2cc(Cl)ccc2c1` (stereo unspecified), the negative logarithm of the Ki (pKi) at Coagulation factor X was 10.70. Besides, the PT in the assay on Plasma was found to be 3.3 µM. Moreover, the Selectivity ratio in assay [1] and in assay [2] was over 1000 each time.

The term pKi denotes −log10 of the Ki, conventionally taken in molar units.
